pIC50: −log10 of the molar value.
Columns and labels:
[1] = molecular target: T1, Capsid scaffolding protein (Human cytomegalovirus (strain AD169) (HHV-5) (Human herpesvirus 5), UniProt P16753); test: Tested in vitro for inhibitory activity against Protease; set-up: species or system Human betaherpesvirus 5
T1 sequence (P16753 whole entry): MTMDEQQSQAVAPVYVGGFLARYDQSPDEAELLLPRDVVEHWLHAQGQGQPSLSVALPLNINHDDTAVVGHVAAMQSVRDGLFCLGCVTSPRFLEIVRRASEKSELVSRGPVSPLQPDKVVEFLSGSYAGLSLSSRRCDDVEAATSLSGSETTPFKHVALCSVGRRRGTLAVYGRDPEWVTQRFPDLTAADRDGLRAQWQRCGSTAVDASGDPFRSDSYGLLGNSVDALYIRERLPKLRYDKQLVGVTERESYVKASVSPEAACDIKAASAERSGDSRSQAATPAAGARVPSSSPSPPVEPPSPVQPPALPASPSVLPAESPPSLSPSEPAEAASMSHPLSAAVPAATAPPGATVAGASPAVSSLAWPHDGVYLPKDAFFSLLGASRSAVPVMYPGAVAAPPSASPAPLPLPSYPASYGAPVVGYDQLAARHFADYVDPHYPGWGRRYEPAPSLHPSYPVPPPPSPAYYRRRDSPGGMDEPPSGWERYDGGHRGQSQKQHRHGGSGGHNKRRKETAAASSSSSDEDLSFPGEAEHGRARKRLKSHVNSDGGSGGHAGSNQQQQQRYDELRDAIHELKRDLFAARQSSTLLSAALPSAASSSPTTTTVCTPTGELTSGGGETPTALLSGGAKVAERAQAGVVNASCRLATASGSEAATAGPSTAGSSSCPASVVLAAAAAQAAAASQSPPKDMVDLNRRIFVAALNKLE
In short: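 Human cytomegalovirus protease inhibition was measured in a p-nitroanilide (pNA) chromogenic substrate assay. Values are reported as IC50 in μM, with Ki also given for some compounds.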

[2] = Half life in human plasma was reported; assay type: ADME, cell-free

| SMILES | pIC50 [1] | half-life [2] [h] |
| --- | --- | --- |
| COP(=O)(OC)N1C(=O)[C@@H](C)[C@@H]2[C@@H]1CCN2C(=O)OCc1ccccc1 | < 3.30 | > 24 |
| COC(=O)N1C(=O)[C@@H](C)[C@@H]2[C@@H]1CCN2C(=O)OCc1ccccc1 | 3.83 | 0.833 |
| CNC(=O)N1C(=O)[C@@H](C)[C@@H]2[C@@H]1CCN2C(=O)[C@@H]1CCCN1S(=O)(=O)c1cccc2c(N(C)C)cccc12 | 4.66 | 12 |
| C[C@@H]1C(=O)N(C(=O)NCc2ccccc2)[C@H]2CCN(C(=O)OCc3ccccc3)[C@H]12 | 3.60 | 12 |
| C[C@@H]1C(=O)N(C(=O)C(C)(C)C)[C@H]2CCN(C(=O)OCc3ccccc3)[C@H]12 | < 3.30 | 3.7 |
| C[C@@H]1C(=O)N(c2nccs2)[C@H]2CCN(C(=O)OCc3ccccc3)[C@H]12 | ~3.30 | 44 |
| C[C@@H]1C(=O)N(C(=O)C2CC2)[C@H]2CCN(C(=O)OCc3ccccc3)[C@H]12 | 5.05 | 1.4 |
| C[C@@H]1[C@H](C)[C@@H]1C(=O)N1C(=O)[C@@H](C)[C@@H]2[C@@H]1CCN2C(=O)OCc1ccccc1 | 4.14 | 9.8 |
| CC1CC1C(=O)N1C(=O)[C@@H](C)[C@@H]2[C@@H]1CCN2C(=O)[C@@H]1CCCN1S(=O)(=O)c1cccc2c(N(C)C)cccc12 (stereo partly drawn) | 5.85 | 2.5 |
| C[C@@H]1C(=O)N(C(=O)NCc2ccccc2)[C@H]2CCN(C(=O)[C@@H]3CCCN3S(=O)(=O)c3cccc4c(N(C)C)cccc34)[C@H]12 | 5.18 | > 33 |
| CC1CC1C(=O)N1C(=O)[C@@H](C)[C@@H]2[C@@H]1CCN2C(=O)OCc1ccccc1 (stereo partly drawn) | 4.80 | 2.6 |
| C[C@@H]1C(=O)N(C(=O)C2C(C)(C)C2(C)C)[C@H]2CCN(C(=O)OCc3ccccc3)[C@H]12 | < 3.30 | 33 |
| C[C@@H]1C(=O)N(C(=O)C2C(C)(C)C2(C)C)[C@H]2CCN(C(=O)[C@@H]3CCCN3S(=O)(=O)c3cccc4c(N(C)C)cccc34)[C@H]12 | < 4.00 | > 24 |
| C[C@@H]1C(=O)N(c2nccs2)[C@H]2CCN(C(=O)[C@@H]3CCCN3S(=O)(=O)c3cccc4c(N(C)C)cccc34)[C@H]12 | 5.68 | > 50 |
| C[C@@H]1C(=O)N(c2ccc([N+](=O)[O-])cc2)[C@H]2CCN(C(=O)[C@@H]3CCCN3S(=O)(=O)c3cccc4c(N(C)C)cccc34)[C@H]12 | 4.39 |  |
| C[C@@H]1[C@H](C)[C@@H]1C(=O)N1C(=O)[C@@H](C)[C@@H]2[C@@H]1CCN2C(=O)[C@@H]1CCCN1S(=O)(=O)c1cccc2c(N(C)C)cccc12 | 5.29 | 20 |
| C[C@@H]1C(=O)N(C(=O)C2CC2)[C@H]2CCN(C(=O)[C@@H]3CCCN3S(=O)(=O)c3cccc4c(N(C)C)cccc34)[C@H]12 |  | 5 |
| C[C@@H]1C(=O)N(S(C)(=O)=O)[C@H]2CCN(C(=O)OCc3ccccc3)[C@H]12 | ~3.30 | < 0.0833 |
| CC(=O)N1C(=O)C(C)(C)[C@@H]2[C@@H]1CCN2C(=O)OCc1ccccc1 | < 3.30 | 6.5 |
| C[C@@H]1C(=O)N(c2ccc([N+](=O)[O-])cc2)[C@H]2CCN(C(=O)OCc3ccccc3)[C@H]12 | ~3.30 | 40 |
| CC(=O)N1C(=O)[C@@H](C)[C@@H]2[C@@H]1CCN2C(=O)OCc1ccccc1 |  | 0.9 |
| C[C@@H]1C(=O)N(c2ccc([N+](=O)[O-])cc2[N+](=O)[O-])[C@H]2CCN(C(=O)OCc3ccccc3)[C@H]12 | ~3.30 | > 24 |
| CNC(=O)N1C(=O)[C@@H](C)[C@@H]2[C@@H]1CCN2C(=O)OCc1ccccc1 | < 3.30 | > 24 |

Reference: ChEMBL document CHEMBL1135165, “Pyrrolidine-5,5-trans-lactams as novel mechanism-based inhibitors of human cytomegalovirus protease. Part 3: potency and plasma stability” (Bioorg Med Chem Lett, 2002)
